Source: ChEMBL document CHEMBL3400013, “Synthesis and biological activity evaluation of hydrazone derivatives based on a Tröger's base skeleton” (Bioorg Med Chem, 2015)
pIC50: −log10 of the molar value. The source made the active and inactive calls. The calls are words filed in the database; no cut-off is given here.

Key:
[1] = Metal chelating activity of the compound assessed as formation of Mn2+ complex by UV-vis spectrometry; format: physicochemical
[2] = Cytostatic activity against human HCT116 cells after 72 hrs by MTT assay; format: functional, cell-based; conditions: HCT-116, 72 h
Outline: (§1)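 Cells were seeded at 25,000–30,000 per well and pre-incubated for 24 h at 37°C in 5% CO2. Four-fold compound dilutions were added in duplicate and incubated for 72 h. MTT was added for 1–4 h, and formazan was dissolved in 10% aq SDS (pH 5.5) overnight at 37°C. OD was read at 540 nm. IC50 came from dose-response curves, mean ± SD of eight independent experiments.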

[3] = Cytostatic activity against human CEM-DNR cells after 72 hrs by MTT assay; format: functional, cell-based; outline: as §1
Candida albicans = experiment: Antifungal activity against Candida albicans up to 200 uM after 24 to 48 hrs by broth microdilution method; format: functional, organism-based
CCRF-CEM [4] = experiment: Cell cycle arrest in human CCRF-CEM cells assessed as accumulation at S phase at IC50 after 24 hrs by propidium iodide staining-based flow cytometry; format: functional
Outline: (§2)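 Cells were then fixed in 70% ethanol, washed in hypotonic citrate buffer, treated with RNase (50 µg/mL) and stained with propidium iodide. Flow cytometry used a 488 nm laser. Apoptosis was scored as the percentage of particles with propidium content below G0/G1.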

MRC5 [5] = experiment: Cytostatic activity against human MRC5 cells after 72 hrs by MTT assay; format: ADME, cell-based; conditions: MRC5, 72 h; outline: as §1
[6] = Metal chelating activity of the compound assessed as formation of Ni2+ complex by UV-vis spectrometry; format: physicochemical
Staphylococcus aureus [7] = experiment: Antimicrobial activity against methicillin-resistant Staphylococcus aureus MRSA 4591 up to 200 uM after 24 to 48 hrs by broth microdilution method; format: functional, organism-based
CCRF-CEM [8] = experiment: Cell cycle arrest in human CCRF-CEM cells assessed as accumulation at G0/G1 phase at 5 times IC50 after 24 hrs by propidium iodide staining-based flow cytometry; format: functional; outline: as §2
Pseudomonas aeruginosa = experiment: Antimicrobial activity against multidrug-resistant Pseudomonas aeruginosa A/16575 up to 200 uM after 24 to 48 hrs by broth microdilution method; format: functional, organism-based
[9] = Metal chelating activity of the compound assessed as formation of Mg2+ complex by UV-vis spectrometry; format: physicochemical
CCRF-CEM [10] = experiment: Induction of apoptosis in human CCRF-CEM cells assessed as apoptotic cells at IC50 after 24 hrs by propidium iodide staining-based flow cytometry; format: functional; outline: as §2
CCRF-CEM [11] = experiment: Induction of apoptosis in human CCRF-CEM cells assessed as inhibition of DNA synthesis at 5 times IC50 after 24 hrs by propidium iodide/BrdU staining by flow cytometry; format: functional; parameters: scale not given: the % may be the effect or the level left
[12] = Metal chelating activity of the compound assessed as formation of Zn2+ complex by UV-vis spectrometry; format: physicochemical
[13] = Metal chelating activity of the compound assessed as formation of Co2+ complex by UV-vis spectrometry; format: physicochemical
BJ [14] = experiment: Cytostatic activity against human BJ cells after 72 hrs by MTT assay; format: ADME, cell-based; outline: as §1
[15] = Metal chelating activity of the compound assessed as formation of Ca2+ complex by UV-vis spectrometry; format: physicochemical
CCRF-CEM [16] = experiment: Cell cycle arrest in human CCRF-CEM cells assessed as accumulation at G2/M phase at IC50 after 24 hrs by propidium iodide staining-based flow cytometry; format: functional; outline: as §2
BJ [17] = experiment: Selectivity index, ratio of IC50 for human BJ cells to IC50 for human CEM-DNR cells; format: functional
[18] = Metal chelating activity of the compound assessed as formation of Fe3+ complex by UV-vis spectrometry; format: physicochemical
[19] = Cytostatic activity against human K562-TAX cells after 72 hrs by MTT assay; format: functional, cell-based; outline: as §1
CCRF-CEM [20] = experiment: Induction of apoptosis in human CCRF-CEM cells assessed as mitotic cells at IC50 after 24 hrs by pH3Ser10+ labeling-based flow cytometry; format: functional
A549 [21] = experiment: Selectivity index, ratio of IC50 for human MRC5 cells to IC50 for human A549 cells; format: functional
[22] = Cytostatic activity against human p53-/- HCT116 cells after 72 hrs by MTT assay; format: functional, cell-based; conditions: HCT-116, 72 h; outline: as §1
K562 [23] = experiment: Selectivity index, ratio of IC50 for human MRC5 cells to IC50 for human K562 cells; format: functional
[24] = system: Staphylococcus haemolyticus; experiment: Antimicrobial activity against methicillin-resistant Staphylococcus haemolyticus A1/16568 up to 200 uM after 24 to 48 hrs by broth microdilution method; format: functional, organism-based
[25] = Metal chelating activity of the compound assessed as formation of Cr3+ complex by UV-vis spectrometry; format: physicochemical
[26] = Metal chelating activity of the compound assessed as formation of Cu2+ complex by UV-vis spectrometry; format: physicochemical
Nucleic Acid [27] = experiment: Binding affinity to DNA (unknown origin) assessed as DNA intercalation by UV-visible spectrophotometry in presence of Co2+; format: nucleic-acid assay
CCRF-CEM [28] = experiment: Induction of apoptosis in human CCRF-CEM cells assessed as inhibition of DNA synthesis at IC50 after 24 hrs by propidium iodide/BrdU staining by flow cytometry; format: functional; parameters: scale not given: the % may be the effect or the level left
HCT-116 [29] = experiment: Selectivity index, ratio of IC50 for human MRC5 cells to IC50 for human HCT116 cells; format: functional
MRC5 [30] = experiment: Selectivity index, ratio of IC50 for human MRC5 cells to IC50 for human K562-TAX cells; format: functional
HCT-116 [31] = experiment: Selectivity index, ratio of IC50 for human MRC5 cells to IC50 for human p53-/- HCT116 cells; format: functional
Nucleic Acid [32] = experiment: Binding affinity to DNA (unknown origin) assessed as DNA intercalation by UV-visible spectrophotometry in presence of Fe3+; format: nucleic-acid assay
K562 [33] = experiment: Cytostatic activity against human K562 cells after 72 hrs by MTT assay; format: functional, cell-based; conditions: K562, 72 h; outline: as §1
Nucleic Acid [34] = experiment: Binding affinity to DNA (unknown origin) assessed as DNA intercalation by UV-visible spectrophotometry in presence of Zn2+; format: nucleic-acid assay
A549 [35] = experiment: Cytostatic activity against human A549 cells after 72 hrs by MTT assay; format: functional, cell-based; conditions: A549, 72 h; outline: as §1
CCRF-CEM [36] = experiment: Induction of apoptosis in human CCRF-CEM cells assessed as inhibition of RNA synthesis at IC50 after 24 hrs by propidium iodide/BrU staining by flow cytometry; format: functional; parameters: scale not given: the % may be the effect or the level left
BJ [37] = experiment: Selectivity index, ratio of IC50 for human BJ cells to IC50 for human K562-TAX cells; format: functional
Escherichia coli [38] = experiment: Antimicrobial activity against multidrug-resistant Escherichia coli C/16702 up to 200 uM after 24 to 48 hrs by broth microdilution method; format: functional, organism-based
CCRF-CEM [39] = experiment: Cell cycle arrest in human CCRF-CEM cells assessed as accumulation at G0/G1 phase at IC50 after 24 hrs by propidium iodide staining-based flow cytometry; format: functional; outline: as §2
Staphylococcus aureus [40] = experiment: Antimicrobial activity against Staphylococcus aureus CCM 3953 up to 200 uM after 24 to 48 hrs by broth microdilution method; format: functional, organism-based
Escherichia coli [41] = experiment: Antimicrobial activity against Escherichia coli CCM 3954 up to 200 uM after 24 to 48 hrs by broth microdilution method; format: functional, organism-based
Candida tropicalis = experiment: Antifungal activity against Candida tropicalis up to 200 uM after 24 to 48 hrs by broth microdilution method; format: functional, organism-based

O=C(N/N=C/c1nccc2ccccc12)c1ccc2c3c(ccc2c1)N1Cc2c(ccc4cc(C(=O)N/N=C/c5nccc6ccccc56)ccc24)N(C3)C1
Activity [1]: Not Active | pIC50 [2]: 4.75 | pIC50 [3]: 5.20 | Activity (Candida albicans): inactive | Activity (CCRF-CEM [4]): 38.56% | pIC50 (MRC5 [5]): < 4.00 | Activity [6]: Active | Activity (Staphylococcus aureus [7]): inactive | Activity (CCRF-CEM [8]): 46.56% | Activity (Pseudomonas aeruginosa): inactive | Activity [9]: Not Active | Activity (CCRF-CEM [10]): 8.4% | Activity (CCRF-CEM [11]): 43.36% | Activity [12]: Active | Activity [13]: Active | pIC50 (BJ [14]): < 4.00 | Activity [15]: Not Active | Activity (CCRF-CEM [16]): 15.35% | Ratio IC50 (BJ [17]): 15.9 | Activity [18]: Active | pIC50 [19]: 4.99 | Activity (CCRF-CEM [20]): 1.65% | Ratio IC50 (A549 [21]): 5.4 | pIC50 [22]: 4.60 | Ratio IC50 (K562 [23]): 121.9 | Activity [24]: inactive | Activity [25]: Not Active | Activity [26]: Active | Activity (Nucleic Acid [27]): Active | Activity (CCRF-CEM [28]): 52.93% | Ratio IC50 (HCT-116 [29]): 5.7 | Ratio IC50 (MRC5 [30]): 9.9 | Ratio IC50 (HCT-116 [31]): 4 | Activity (Nucleic Acid [32]): Active | pIC50 (K562 [33]): 6.09 | Activity (Nucleic Acid [34]): Active | pIC50 (A549 [35]): 4.73 | Activity (CCRF-CEM [36]): 44% | Ratio IC50 (BJ [37]): 9.9 | Activity (Escherichia coli [38]): inactive | Activity (CCRF-CEM [39]): 46.09% | Activity (Staphylococcus aureus [40]): inactive | Activity (Escherichia coli [41]): inactive | Activity (Candida tropicalis): inactive

O=C(N/N=C/c1cc(O)ccc1O)c1ccc2c3c(ccc2c1)N1Cc2c(ccc4cc(C(=O)N/N=C/c5cc(O)ccc5O)ccc24)N(C3)C1
Activity [1]: Not Active | pIC50 [2]: 6.41 | pIC50 [3]: 5.59 | Activity (Candida albicans): inactive | Activity (CCRF-CEM [4]): 44.72% | pIC50 (MRC5 [5]): 6.26 | Activity [6]: Active | Activity (Staphylococcus aureus [7]): inactive | Activity (CCRF-CEM [8]): 21.32% | Activity (Pseudomonas aeruginosa): inactive | Activity [9]: Not Active | Activity (CCRF-CEM [10]): 3.99% | Activity (CCRF-CEM [11]): 55.96% | Activity [12]: Active | Activity [13]: Active | pIC50 (BJ [14]): 5.18 | Activity [15]: Not Active | Activity (CCRF-CEM [16]): 17.9% | Ratio IC50 (BJ [17]): 1.4 | Activity [18]: Active | pIC50 [19]: 6.59 | Activity (CCRF-CEM [20]): 2.34% | Ratio IC50 (A549 [21]): 20.9 | pIC50 [22]: 6.92 | Ratio IC50 (K562 [23]): 8 | Activity [24]: inactive | Activity [25]: Not Active | Activity [26]: Active | Activity (Nucleic Acid [27]): Active | Activity (CCRF-CEM [28]): 50.15% | Ratio IC50 (HCT-116 [29]): 9.1 | Ratio IC50 (MRC5 [30]): 13.8 | Ratio IC50 (HCT-116 [31]): 29 | Activity (Nucleic Acid [32]): Active | pIC50 (K562 [33]): 6.36 | Activity (Nucleic Acid [34]): Active | pIC50 (A549 [35]): 6.77 | Activity (CCRF-CEM [36]): 48.47% | Ratio IC50 (BJ [37]): 13.8 | Activity (Escherichia coli [38]): inactive | Activity (CCRF-CEM [39]): 37.38% | Activity (Staphylococcus aureus [40]): inactive | Activity (Escherichia coli [41]): inactive | Activity (Candida tropicalis): inactive
